Data taken from ChEMBL document CHEMBL4765386, “Discovery of tertiary amide derivatives incorporating benzothiazole moiety as anti-gastric cancer agents in vitro via inhibiting tubulin polymerization and activating the Hippo signaling pathway” (Eur J Med Chem, 2020).
Calls of active or inactive are those of the source. The rule behind the calls is not given here.

Assays:
HCT-116 = test: Antiproliferative activity against human HCT-116 cells assessed as reduction in cell viability incubated for 48 hrs by MTT assay; assay type: functional, cell-based; conditions: HCT-116, 48 h
In short: (§1)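 MTT assay. 5,000 cells per well in RPMI-1640 with 10% FBS and penicillin/streptomycin at 37 °C, 5% CO2. Compound added 24 h after seeding and left for 48 h. MTT was then added for 4 h at 37 °C, formazan dissolved in DMSO and absorbance read at 490 nm. IC50 calculated from three independent experiments.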

SGC-7901 [1] = test: Induction of apoptosis in human SGC-7901 cells assessed as fragmentation of cells at 20 to 60 nM; assay type: functional, cell-based; conditions: dose 20-60 nM
In short: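 Gastric cancer cells in RPMI-1640/10% FBS at 37 °C, 5% CO2, exposed to 20, 40 and 60 nM for 48 h; nuclear morphology (condensation, fragmentation) inspected after staining.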

SGC-7901 [2] = test: Induction of apoptosis in human SGC-7901 cells assessed as downregulation of c-IAP1 at 20 to 60 nM incubated for 48 hrs by Western blot analysis; assay type: functional, cell-based; conditions: dose 20-60 nM
In short: (§2)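 Western blot on MGC-803 and SGC-7901 cells given 20, 40 and 60 nM compound or DMSO for 48 h. Denatured lysates were run on SDS-PAGE and transferred to PVDF, then probed with primary and secondary antibodies to detect apoptosis-related proteins.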

MGC-803 [3] = test: Induction of apoptosis in human MGC-803 cells assessed as early apoptotic cells at 20 nM incubated for 48 hrs by annexin V-FITC and PI staining based flow cytometry analysis (reference value: 2.9 %); assay type: functional
SGC-7901 [4] = test: Inhibition of colony formation in human SGC-7901 cells at 20 to 60 nM incubated for 7 days by crystal violet staining based assay; assay type: functional, cell-based; conditions: dose 20-60 nM, time 7.0 day
In short: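 Cells maintained in RPMI-1640 with 10% FBS at 37 °C, 5% CO2; incubated with 20, 40 and 60 nM for 7 days before colony counting.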

GES1 = test: Cytotoxicity against human GES1 cells assessed as reduction in cell viability incubated for 48 hrs by MTT assay; assay type: functional, cell-based; conditions: GES1, 48 h; in short: as §1
MGC-803 [5] = test: Induction of apoptosis in human MGC-803 cells assessed as fragmentation of cells at 20 to 60 nM; assay type: functional, cell-based; conditions: dose 20-60 nM
MGC-803 [6] = test: Induction of apoptosis in human MGC-803 cells assessed as upregulation of t-Bid at 20 to 60 nM incubated for 48 hrs by Western blot analysis; assay type: functional, cell-based; conditions: dose 20-60 nM; in short: as §2
MGC-803 [7] = test: Inhibition of tubulin polymerization in human MGC-803 cells assessed as increase in multiple nucleus formation at 20 to 60 nmol/L by DAPI staining based microscopic analysis; assay type: cell-based; conditions: dose 20-60 nmol/L
In short: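 Cells cultured in RPMI-1640 with 10% FBS at 37 °C, 5% CO2, treated 48 h with 20, 40 and 60 nM; stained for β-tubulin (green) and nuclei (blue) and examined by microscopy.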

MGC-803 [8] = test: Antiproliferative activity against human MGC-803 cells assessed as reduction in cell viability at 60 nmol/L incubated for 48 hrs by MTT assay relative to control; assay type: functional
In short: (§3)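 MTT viability in gastric cell lines grown in RPMI-1640 with 10% FBS at 37 °C, 5% CO2. Compound at 20, 40 and 60 nM for 48 h, starting 24 h after seeding 5,000 cells per well. MTT for 4 h, formazan dissolved in DMSO, absorbance at 490 nm. Inhibition expressed relative to control.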

SGC-7901 [9] = test: Activation of Hippo signaling pathway in human SGC-7901 cells assessed as increase in MST1/2 phosphorylation at 20 to 60 nM incubated for 48 hrs by Western blot analysis; assay type: cell-based; conditions: filed as activator, dose 20-60 nM
In short: (§4)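 Western blot on gastric cancer cells exposed to compound or DMSO at 20, 40 and 60 nM for 48 h. Cells were lysed, then the denatured lysates were separated by SDS-PAGE and transferred to PVDF. Membranes were blocked and probed with primary and then secondary antibodies. Hippo pathway proteins were detected.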

SGC-7901 [10] = test: Activation of Hippo signaling pathway in human SGC-7901 cells assessed as downregulation of TEAD at 20 to 60 nM incubated for 48 hrs by Western blot analysis; assay type: cell-based; conditions: filed as activator, dose 20-60 nM; in short: as §4
MGC-803 [11] = test: Induction of apoptosis in human MGC-803 cells assessed as upregulation of DR5 at 20 to 60 nM incubated for 48 hrs by Western blot analysis; assay type: functional, cell-based; conditions: dose 20-60 nM; in short: as §2
MGC-803 [12] = test: Induction of apoptosis in human MGC-803 cells assessed as increase in caspase-3 cleavage at 20 to 60 nM incubated for 48 hrs by Western blot analysis; assay type: functional, cell-based; conditions: dose 20-60 nM; in short: as §2
MGC-803 [13] = test: Induction of apoptosis in human MGC-803 cells assessed as upregulation of Bak at 20 to 60 nM incubated for 48 hrs by Western blot analysis; assay type: functional, cell-based; conditions: dose 20-60 nM; in short: as §2
MGC-803 [14] = test: Induction of apoptosis in human MGC-803 cells assessed as upregulation of Bax at 20 to 60 nM incubated for 48 hrs by Western blot analysis; assay type: functional, cell-based; conditions: dose 20-60 nM; in short: as §2
PC-3 = test: Antiproliferative activity against human PC-3 cells assessed as reduction in cell viability incubated for 48 hrs by MTT assay; assay type: functional, cell-based; conditions: PC-3, 48 h; in short: as §1
MGC-803 [15] = test: Induction of apoptosis in human MGC-803 cells assessed as increase in PARP cleavage at 20 to 60 nM incubated for 48 hrs by Western blot analysis; assay type: functional, cell-based; conditions: dose 20-60 nM; in short: as §2
MGC-803 [16] = test: Antiproliferative activity against human MGC-803 cells assessed as reduction in cell viability incubated for 48 hrs by MTT assay; assay type: functional, cell-based; conditions: MGC-803, 48 h
In short: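 MTT assay. Compound added 24 h after seeding and left for 48 h. MTT was then added for 4 h at 37 °C, formazan dissolved in DMSO and absorbance read at 490 nm. IC50 calculated from three independent experiments.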

[17] = Antiproliferative activity against human SGC-7901 cells assessed as reduction in cell viability at 60 nmol/L incubated for 48 hrs by MTT assay relative to control; assay type: functional; conditions: SGC-7901, 48 h; in short: as §3
SGC-7901 [18] = test: Induction of apoptosis in human SGC-7901 cells assessed as increase in caspase-9 cleavage at 20 to 60 nM incubated for 48 hrs by Western blot analysis; assay type: functional, cell-based; conditions: dose 20-60 nM
In short: (§5)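 Cells grown in RPMI-1640 with 10% FBS, penicillin/streptomycin at 37 °C, 5% CO2. Exposure to 20, 40 or 60 nM for 48 h alongside DMSO control. Lysates denatured, resolved by SDS-PAGE, transferred to PVDF, blocked, then probed with primary and secondary antibodies.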

SGC-7901 [19] = test: Induction of cell cycle arrest in human SGC-7901 cells assessed as upregulation of Histone-H3 Ser10 at 20 to 60 nM incubated for 48 hrs by Western blot analysis; assay type: functional, cell-based; conditions: dose 20-60 nM; in short: as §5
MGC-803 [20] = test: Activation of Hippo signaling pathway in human […] cells assessed as decrease in Bcl-2 expression incubated for 48 hrs by Western blot analysis; assay type: cell-based; conditions: filed as activator, dose 20-60 nM; in short: as §4
SGC-7901 [21] = test: Induction of apoptosis in human SGC-7901 cells assessed as late apoptotic cells at 20 nM incubated for 48 hrs by annexin V-FITC and PI staining based flow cytometry analysis (reference value: 2.4 %); assay type: functional
SGC-7901 [22] = test: Cytotoxicity against human SGC-7901 cells harboring SiYAP assessed as increase in cell viability at 20 to 60 nM incubated for 48 hrs by MTT assay; assay type: cell-based; conditions: sgc-7901, 48 h, 0.06 µM, dose 20-60 nM

For `COc1ccc(CN(C(=O)CSc2nc3ccccc3s2)c2cc(OC)c(OC)c(OC)c2)cc1O`, the IC50 (HCT-116) was 182 nM, the Activity (SGC-7901 [1]) was “Active” and the Activity (SGC-7901 [2]) was “Active”. The Activity (MGC-803 [3]) was 4.4%, the Activity (SGC-7901 [4]) was “Active” and the IC50 (GES1) was 249 nM. The Activity (MGC-803 [5]) was “Active”, the Activity (MGC-803 [6]) was “Active” and the Activity (MGC-803 [7]) was “Active”. The inhibition at 0.06 µM (MGC-803 [8]) was 72%, the Activity (SGC-7901 [9]) was “Active” and the Activity (SGC-7901 [10]) was “Active”. For the same compound, the Activity (MGC-803 [11]) was “Active”, the Activity (MGC-803 [12]) was “Active” and the Activity (MGC-803 [13]) was “Active”. For the same compound, the Activity (MGC-803 [14]) was “Active”, the IC50 (PC-3) was 2110 nM and the Activity (MGC-803 [15]) was “Active”. For the same compound, the IC50 (MGC-803 [16]) was 35 nM, the inhibition at 0.06 µM [17] was 63% and the Activity (SGC-7901 [18]) was “Active”. For the same compound, the Activity (SGC-7901 [19]) was “Active”, the Activity (MGC-803 [20]) was “Dose-dependent effect” and the Activity (SGC-7901 [21]) was 4.2%. The Activity (SGC-7901 [22]) was “Non-Toxic”.
